Only some compounds are listed: those with a hit (about 4.4% of all), similar ones and a draw of the others.
NR3A LBD binder: binders of NR3A ligand-binding domain, primary screen, biophysical, differential scanning fluorimetry, uHTS | Glutamate receptor ionotropic, NMDA 3A (GRIN3A) ligand-binding domain | NR3A LBD differential scanning fluorimetry, Tm shift; 0% = protein alone, 100% = glycine-bound protein | Tm shift relative to glycine control, % at 25 µM | 2.5% of 340,000 active | AID 1259313, 2017;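 active = melting temperature shift of at least 10% of the positive control shift, at one fixed dose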
EBI2 antag: EBI2 receptor antagonists, beta-arrestin recruitment, primary screen, cell-based, luminescence, 7a,25-OHC stimulation, uHTS | G-protein coupled receptor 183 (Homo sapiens), P32249 | 7a,25-OHC stimulated | inhibition, % at 5 µM | 0.81% of 360,000 active; in the data active = inhibition above about 38%;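 also: enzyme fragment complementation signal reports receptor beta-arrestin coupling in cells; 0% = agonist plus DMSO wells and 100% = wells without agonist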
Target sequence (P32249 whole entry, looked up, the tested form may be a part): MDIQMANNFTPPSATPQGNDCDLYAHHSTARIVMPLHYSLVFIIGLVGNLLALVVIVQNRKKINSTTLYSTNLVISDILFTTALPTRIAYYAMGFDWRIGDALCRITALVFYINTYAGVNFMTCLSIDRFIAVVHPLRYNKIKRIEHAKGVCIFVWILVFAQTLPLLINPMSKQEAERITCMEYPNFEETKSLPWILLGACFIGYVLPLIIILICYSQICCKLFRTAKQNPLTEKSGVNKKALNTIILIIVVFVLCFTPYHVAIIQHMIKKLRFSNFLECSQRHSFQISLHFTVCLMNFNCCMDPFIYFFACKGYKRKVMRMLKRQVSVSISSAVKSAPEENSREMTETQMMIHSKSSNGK
SENP1 FRET inh: human SENP1 catalytic domain inhibitors, primary screen, biochemical, FRET, uHTS; recombinant SENP1 catalytic domain, CyPet-SUMO1-YPet FRET cleavage; inhibition, % at 10 µM; 0.21% of 360,000 active;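 active = inhibition at least 30% at 10 µM, raw YFP signal under a set limit, fluorescence ratio 0.5 to 1.5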;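 also: 0% = enzyme with DMSO and 100% = no enzyme wells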
Target sequence (Q9P0U3 419-644 limits assumed): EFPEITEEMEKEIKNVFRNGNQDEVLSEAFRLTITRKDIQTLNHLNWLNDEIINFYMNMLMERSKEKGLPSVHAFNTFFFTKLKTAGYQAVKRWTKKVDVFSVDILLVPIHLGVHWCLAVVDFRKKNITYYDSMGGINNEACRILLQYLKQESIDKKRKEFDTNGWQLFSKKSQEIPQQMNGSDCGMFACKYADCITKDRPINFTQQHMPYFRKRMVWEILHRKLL
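Controls: no-enzyme wells low, DMSO-plus-enzyme wells high control. Test system: human recombinant His6-tagged SENP1 catalytic domain enzyme. Reagent: SFCypet-SUMO1-SFYpet FRET protein substrate, 25 nM final. Doses: one dose per compound, 10 µM, 0.5% DMSO. Detection: FRET, CFP and YFP emission. Timing: 50 min reaction at room temperature.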
MPTP inh: mitochondrial permeability transition pore inhibitors, primary screen, biochemical, isolated mouse mitochondria, absorbance; Ca2+ swelling absorbance, 30 min; inhibition, % at 10 µM; 1.4% of 360,000 active;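 active = inhibition of 50% or more, scaled per plate between neutral and stimulator controls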;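 also: 0% = DMSO wells given calcium and 100% = 1 mM EGTA wells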
Rh123 counter: fluorescence retest of MPTP screen hits in isolated mitochondria, single concentration; shares compounds with MPTP inh; membrane potential, Rhodamine 123 fluorescence; inhibition, % at 10 µM; 78% of 5,000 active; AID 624504, 2012; in the data active = inhibition above about 22%;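 also: 0% = DMSO vehicle and 100% = positive control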
MPTP abs DR: mitochondrial permeability transition pore inhibitors, dose response, biochemical, absorbance, uHTS hits | shares compounds with MPTP inh | IC50, µM | AID 651561, 2012 | 58% of 780 active | isolated mitochondria swelling; in the data active = IC50 below about 20 µM
MPTP cs DR: fluorescent counter-screen in isolated mitochondria, dose response, counter-screen for MPTP inhibitor project, biochemical, fluorescence, uHTS hits | shares compounds with MPTP inh | isolated mitochondria counterscreen, fluorescence read-out | IC50, µM | 49% of 780 active | AID 651564, 2012; in the data active = IC50 below about 80 µM
* hit, by the source's call.

For CCc1nc(NCCN)c(C#N)c2c1CSC(C)(C)C2 the results were NR3A LBD binder 0, EBI2 antag 2, SENP1 FRET inh -1, MPTP inh 80*, Rh123 counter -10, MPTP abs DR 17* and MPTP cs DR >80.
Screening O=c1ccc(/C=C/c2ccccc2)nn1Cc1ccc(F)cc1 returned NR3A LBD binder -6, EBI2 antag -5, SENP1 FRET inh 2 and MPTP inh 0.
`Cc1ccc(Cn2cc(CN3CC(N4CCN(CCN(C)C)CC4)CS3(=O)=O)nn2)cc1` (centres undefined) gave EBI2 antag -5, SENP1 FRET inh -3 and MPTP inh 0.
Cc1nc2ccc(NS(=O)(=O)c3ccc(C)c(C)c3)cc2s1 was read as NR3A LBD binder -5, EBI2 antag -4, SENP1 FRET inh 3, MPTP inh 96* and Rh123 counter 94*.
CSc1ccc(C2NN=C(c3ccccc3)S2)cc1 (centres undefined) was read as NR3A LBD binder -18, EBI2 antag 18, SENP1 FRET inh 3 and MPTP inh 2.
`CCOC(=O)C1(Cc2ccc(OC)cc2)CCN(S(C)(=O)=O)CC1` gave NR3A LBD binder 0, EBI2 antag 4, SENP1 FRET inh 2 and MPTP inh -3.
For CCCCCc1c(-c2cccc(OC)c2)ncn1CCc1ccccc1OC the results were EBI2 antag 20, SENP1 FRET inh -2 and MPTP inh 7.
For Cc1cc(Cl)ccc1NC(=O)C(=O)N/N=C/c1ccc2c(c1)OCO2 the results were NR3A LBD binder -1, EBI2 antag 5, SENP1 FRET inh 1 and MPTP inh 2.
For CC(=O)Nc1ccc(Oc2nc(C(F)(F)F)nc3ccccc23)cc1 the results were NR3A LBD binder 0, EBI2 antag -27, SENP1 FRET inh 2 and MPTP inh 0.
Screening COc1cccc(-c2noc(CCC(=O)N3CCN(c4cc(C)ccc4C)CC3)n2)c1 returned NR3A LBD binder 0, EBI2 antag 0, SENP1 FRET inh 0 and MPTP inh 0.
CCOC(=O)C1(CCOc2ccccc2)CCN(Cc2ccc(OC)cc2)CC1 was read as NR3A LBD binder 0, EBI2 antag 6, SENP1 FRET inh 2, MPTP inh 87* and Rh123 counter 36*.
O=S(=O)(Nc1ccc2c(c1)OCCO2)c1ccc2oc3ccccc3c2c1 was read as NR3A LBD binder -2, EBI2 antag 11, SENP1 FRET inh -2, MPTP inh 68* and Rh123 counter 81*.
For NC(=O)c1nnn(Cc2cc(Cl)c(C(=O)c3ccc(Cl)cc3)c(Cl)c2)c1N the results were EBI2 antag 7, SENP1 FRET inh -3, MPTP inh 73* and Rh123 counter 91*.
Screening O=C(Cc1ccc([N+](=O)[O-])cc1)Nc1cc(C(F)(F)F)cc(C(F)(F)F)c1 returned NR3A LBD binder -2, EBI2 antag 8, SENP1 FRET inh 6, MPTP inh 77* and Rh123 counter 98*.
For CC(O)(c1ccncc1)c1nc(-c2cccc(C(F)(F)F)c2)cs1 (centres undefined) the results were EBI2 antag 12, SENP1 FRET inh -1, MPTP inh 90* and Rh123 counter 96*.
For CCOC(=O)Nc1nc(C)c(C(=O)c2ccc(Cl)cc2)s1 the results were NR3A LBD binder -2, EBI2 antag 5, SENP1 FRET inh 2 and MPTP inh 2.
`O=C(Nc1cc(S(=O)(=O)N2CCCCC2)ccc1O)c1ccccc1NS(=O)(=O)c1ccc(F)cc1` gave NR3A LBD binder 21*, EBI2 antag 7, SENP1 FRET inh 1, MPTP inh 97* and Rh123 counter 71*.
Screening Cc1ccc(OCCn2c(Br)nc3c2c(=O)n(C)c(=O)n3C)cc1 returned NR3A LBD binder 1, EBI2 antag 4, SENP1 FRET inh 0, MPTP inh 82* and Rh123 counter 60*.
`C[n+]1c2n(c3ccccc31)N=C(c1cc(C(C)(C)C)c(O)c(C(C)(C)C)c1)CS2` gave NR3A LBD binder -6, EBI2 antag 9, SENP1 FRET inh 3, MPTP inh 94* and Rh123 counter 103*.
OC(Cc1cccc(Br)c1)c1ncc(-c2ccccc2C(F)(F)F)[nH]1 (centres undefined) was read as EBI2 antag 8, SENP1 FRET inh 1 and MPTP inh 6.
For CC(=O)c1sc(Nc2ccccc2)nc1C the results were EBI2 antag -10, SENP1 FRET inh -2 and MPTP inh 0.
Screening COC1(NS(=O)(=O)c2ccc(Br)cc2)C(C)=CC(=O)C=C1C returned NR3A LBD binder 2, EBI2 antag 5, SENP1 FRET inh 2, MPTP inh 78*, Rh123 counter 4, MPTP abs DR inactive and MPTP cs DR >80.
O=C(CCNS(=O)(=O)c1ccccc1)N1CCN(c2ccccc2F)CC1 was read as NR3A LBD binder -1, EBI2 antag 0, SENP1 FRET inh 2 and MPTP inh -1.
For CC1CCN(S(=O)(=O)c2cccc(C(=O)N3CCN(c4ccc(F)cc4)CC3)c2)CC1 the results were NR3A LBD binder 0, EBI2 antag 9, SENP1 FRET inh 0 and MPTP inh -1.
Screening Cc1ccc(-n2[nH]c(C)c(/C=N/Nc3ccc([N+](=O)[O-])cc3[N+](=O)[O-])c2=O)cc1C returned NR3A LBD binder 20*, EBI2 antag 13, SENP1 FRET inh 3, MPTP inh 115* and Rh123 counter 61*.
`CCN1CCN(c2cc(SC(C)C)nc(-c3ccc(OC)cc3)n2)CC1` gave NR3A LBD binder 2, EBI2 antag -8, SENP1 FRET inh 1, MPTP inh 78*, Rh123 counter -16, MPTP abs DR 10* and MPTP cs DR 62*.
`O=C(N/N=C/c1ccc(Sc2ccccn2)o1)c1cc2ccccc2cc1O` gave NR3A LBD binder 9, EBI2 antag -8, SENP1 FRET inh 13, MPTP inh 68* and Rh123 counter 35*.

Screening data (PubChem)
